# Bioassay records as filed in PubChem.
# Sampled rows, rich in hits. Any-hit rate of the full collection: about 2.5%.
# SENP1 FRET inh: SENP1 (human) catalytic domain inhibition; Q9P0U3; recombinant SENP1 catalytic domain, CyPet-SUMO1-YPet FRET cleavage; inhibition, % at 10 µM; 360,000 compounds, 0.21% hits; AID 624204;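 active = inhibition at least 30% at 10 µM, raw YFP signal under a set limit, fluorescence ratio 0.5 to 1.5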
#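 Compound: 10 µM single point, 0.5% DMSO; Test system: hSENP1 catalytic domain, recombinant; Timing: 50 min reaction at room temperature; Technique: FRET, CFP and YFP emission; Control set: no-enzyme wells low, DMSO-plus-enzyme wells high control.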
# SENP7 block: blocks the human protease SENP7; inhibition, % at 5 µM; 330,000 compounds, 1.5% hits; recombinant SENP7, Z-RLRGG-aminoluciferin luminescence, 40 min; AID 434973; Q9BQF6;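 active = inhibition above about 50% at the single test dose, limit read from the data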
# SENP8 block-1: inhibitors of human SENP8 protease. Q96LD8. recombinant SENP8, Nedd8 substrate fluorescence. inhibition, % at 20 µM. 360,000 compounds, 0.64% hits. AID 602440; in the data active = inhibition mostly above about 40%, no sharp cut-off; inactive = mostly below about 27%
# SENP8 block-2: inhibitors of human SENP8 protease | Q96LD8 | purified SENP8, Z-RLRGG-aminoluciferin cleavage, luminescence | inhibition, % at 10 µM | 330,000 compounds, 1.2% hits | AID 2540; in the data active = inhibition above about 50%
# SENP6 block: blocks the human protease SENP6 | Q9GZR1 | Recombinant SENP6 catalytic domain, aminoluciferin luminescence | inhibition, % at 10 µM | 330,000 compounds, 1.8% hits;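 active = inhibition above about 50% at the single tested dose, limit read from the data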
# Target sequence (Q9GZR1 628-1112 limits assumed): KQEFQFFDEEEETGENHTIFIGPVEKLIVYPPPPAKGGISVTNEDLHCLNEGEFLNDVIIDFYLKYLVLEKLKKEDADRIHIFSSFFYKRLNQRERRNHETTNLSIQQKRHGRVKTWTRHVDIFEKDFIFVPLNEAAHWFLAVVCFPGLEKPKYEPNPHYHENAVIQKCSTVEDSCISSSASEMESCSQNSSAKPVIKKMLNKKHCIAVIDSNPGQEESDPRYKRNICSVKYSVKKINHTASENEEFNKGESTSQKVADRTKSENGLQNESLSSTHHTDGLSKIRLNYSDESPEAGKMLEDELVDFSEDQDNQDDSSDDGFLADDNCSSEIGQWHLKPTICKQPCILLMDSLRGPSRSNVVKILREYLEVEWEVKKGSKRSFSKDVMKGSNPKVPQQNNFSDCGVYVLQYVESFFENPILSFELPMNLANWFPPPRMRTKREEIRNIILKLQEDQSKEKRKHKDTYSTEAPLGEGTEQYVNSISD
# SENP8 conf: confirmation of human SENP8 protease inhibitors; shares compounds with SENP7 block; Recombinant SENP8, Z-RLRGG-aminoluciferin luminescence, 60 min; inhibition, % at 12.5 µM; 6,200 compounds, 40% hits;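 active = mean inhibition across replicates above about 50%, limit read from the data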
# SENP6 confirm: confirmation of human SENP6 protease inhibitors; 6,200 compounds, 58% hits; inhibition, % at 12.5 µM; recombinant SENP6, Z-RLRGG-aminoluciferin luminescence; shares compounds with SENP7 block; AID 488915
# SENP7 conf: confirmation of human SENP7 protease inhibitors | inhibition, % at 12.5 µM | recombinant SENP7, Z-RLRGG-aminoluciferin luminescence, 40 min | shares compounds with SENP7 block | 6,200 compounds, 69% hits | AID 488917
# Casp3 select: selectivity test for SENP inhibitors: human caspase-3 inhibition. shares compounds with SENP7 block. purified caspase-3, Z-DEVD-aminoluciferin luminescence, 60 min. AID 488918. 6,200 compounds, 60% hits. inhibition, % at 12.5 µM;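 active = mean inhibition above about 50%, limit read from the data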
# Target sequence (P42574 28-227 limits assumed): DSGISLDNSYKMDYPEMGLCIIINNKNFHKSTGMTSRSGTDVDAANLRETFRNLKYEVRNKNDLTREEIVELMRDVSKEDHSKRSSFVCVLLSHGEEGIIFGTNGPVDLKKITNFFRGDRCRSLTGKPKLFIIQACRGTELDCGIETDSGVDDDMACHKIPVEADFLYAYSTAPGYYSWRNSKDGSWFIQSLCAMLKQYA
# Luc interf: interferes with luciferase luminescence in SENP counter-screen; inhibition, % at 12.5 µM; AID 488919; shares compounds with SENP7 block; Pre-incubated SENP8/Z-RLRGG-aminoluciferin, luciferase luminescence interference; 6,200 compounds, 39% hits;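 active = mean inhibition above about 50% when retested at one dose, limit read from the data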
# Numbers stand for hits; i = inactive; nt = no result given.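 Rule for the calls, unless noted: active = mean inhibition above about 50% in the one-dose retest (limit read from the data); inactive = the rest.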
SMILES,SENP1 FRET inh,SENP7 block,SENP8 block-1,SENP8 block-2,SENP6 block,SENP8 conf,SENP6 confirm,SENP7 conf,Casp3 select,Luc interf
Oc1cccc(Nc2ncnc3c2oc2ccccc23)c1,i,71,i,62,70,64,66,92,69,80
O=Cc1ccc(-c2nc3ccccc3s2)o1,i,80.0,i,69.5,63.1,i,69.6,86.8,82.0,i
C[C@@H]1CN([C@@H](C)CO)C(=O)CCCn2nncc2CO[C@H]1CN(C)Cc1ccc2c(c1)OCCO2,i,nt,i,nt,nt,nt,nt,nt,nt,nt
Cc1ccc2nc(NC(=S)NC(=O)c3ccc(OC(C)C)cc3)sc2c1,i,i,i,i,i,nt,nt,nt,nt,nt
O=C(CN1CCN(Cc2ccc(Cl)cc2)CC1)N/N=C/c1ccccc1F,i,i,i,i,i,nt,nt,nt,nt,nt
Cc1oc(-c2ccc3c(c2)OCCO3)cc1C(=O)O,i,98,i,97,99,98,101,104,99,99
O=C(NNC(=O)C1CC1)c1cc(=O)[nH]c2ccccc12,i,i,i,i,i,nt,nt,nt,nt,nt
O=C(Nc1ccc(Cl)cn1)c1cccc(OCc2ccccc2)c1,i,i,i,i,i,nt,nt,nt,nt,nt
C(=N\NC1=Nc2cccc3cccc1c23)/c1ccccc1,i,i,i,i,62,i,i,83,i,i
COc1cc(OC)cc(C(=O)Nc2ccc3nc4n(c(=O)c3c2)CCCCC4)c1,i,83,i,80,81,87,86,98,88,55
Cc1occc1C(=O)Nc1ccc2c(c1)OCO2,i,80,i,54,84,64,63,89,90,74
O=C(Oc1ccc(Cl)cc1)c1ccc(COC(=O)c2cnccn2)cc1,i,i,i,i,i,nt,nt,nt,nt,nt
O=C(/C=C/[C@H]1O[C@@H](n2ccc(=O)[nH]c2=O)[C@H](O)[C@@H]1O)NCC1CCCO1 (stereo partly drawn),i,nt,i,nt,nt,nt,nt,nt,nt,nt
CC(C)N(c1ccccc1)c1ccc(NC(=O)[C@@H]2O[C@H](CO)[C@@H](O)[C@H]2O)cc1,i,nt,i,nt,nt,nt,nt,nt,nt,nt
Cc1ccc(-c2nc3cc(N)ccc3o2)cc1,i,89.6,i,75.2,87.7,i,85.9,96.8,82.5,57.9
CCOC(=O)N1CCN(Cc2nc3cc(NC(=O)c4cccs4)ccc3n2CC)CC1,i,i,i,i,i,nt,nt,nt,nt,nt
CCC[C@@H]1C=C(C(=O)OCC)[C@H](c2ccccc2)N1S(=O)(=O)c1ccc(C)cc1,i,nt,i,nt,nt,nt,nt,nt,nt,nt
CC(=NOC(=O)c1ccc(Cl)cc1)c1nccs1,i,nt,i,nt,nt,nt,nt,nt,nt,nt
CCn1cc(C(=O)NCc2ccc(Cl)cc2)c(=O)c2cc(S(=O)(=O)N(C)C)ccc21,i,i,i,i,i,nt,nt,nt,nt,nt
COc1ccc(C(=O)CSC(=S)N2CCCCC2)cc1,i,nt,i,nt,nt,nt,nt,nt,nt,nt
Clc1cccc(-c2nc(-c3ccc(-c4nn[nH]n4)cc3)no2)c1,i,79,i,95,99,97,97,100,83,89
N#Cc1sc2nc(-c3ccccc3)cc(-c3ccco3)c2c1N,i,i,i,93,86,i,i,i,i,i
O=C(Oc1ccc[nH]c1=O)c1ccccc1,i,nt,i,nt,nt,nt,nt,nt,nt,nt
CCCC(=O)Nc1nnc(SCC(=O)Nc2ccc(OCC)cc2)s1,i,nt,i,nt,nt,nt,nt,nt,nt,nt
COc1ccc(-n2c(N)c(C(=O)NCC3CCCO3)c3nc4ccccc4nc32)c(OC)c1 (stereo not drawn),i,i,i,i,68.2,i,i,i,i,i
SMILES,SENP1 FRET inh,SENP7 block,SENP8 block-1,SENP8 block-2,SENP6 block,SENP8 conf,SENP6 confirm,SENP7 conf,Casp3 select,Luc interf
CC1CCCN(c2ccc3nc4ccccc4c(=O)n3n2)C1 (stereo not drawn),i,i,i,i,60.7,i,51.8,81.1,82.7,i
COC(=O)c1cccc(CSc2nc3ccccc3[nH]2)c1,i,72,i,i,65,i,50,83,64,68
Cc1ccc(Oc2cc(-n3nc(C)cc3C)ncn2)cc1,i,i,i,i,54,i,i,73,i,i
O=C(Nc1ccc(Nc2ccccc2)cc1)c1ccc(Cl)cc1,i,i,i,i,i,nt,nt,nt,nt,nt
Cc1[nH]n(-c2ccccc2)c(=O)c1N=Nc1ccccc1,i,i,i,i,i,nt,nt,nt,nt,nt
O=C(Nc1ccccc1F)c1ccc([N+](=O)[O-])s1,i,i,i,i,i,nt,nt,nt,nt,nt
O=[N+]([O-])c1ccccc1COc1ccc(Cl)c2cccnc12,i,92.6,i,71.7,82.8,50.5,51.5,72.7,74.5,i
O=C(O)CCc1ccc(-c2ccc(Cl)cc2)o1,i,i,i,i,73,68,61,88,66,81
O=C(c1ccccc1)c1nnc(-c2ccccc2F)o1,i,97,i,90,85,79,96,99,90,i
O=C(CNC(=O)c1ccccc1)N/N=C/C=C/c1ccccc1,i,i,i,i,i,nt,nt,nt,nt,nt
C1CN(c2nc3nonc3nc2N2CCSCC2)CCO1,i,i,i,i,i,nt,nt,nt,nt,nt
Nc1nn(-c2ccccc2)c(N)c1N=Nc1ccc2c(c1)OCO2,i,i,i,i,62,i,i,76,i,61
CC1CCCN(c2ncnc3c2cnn3-c2ccc(Cl)cc2)C1 (stereo not drawn),i,95,i,94,94,90,94,98,92,i
COCCC(=O)N1CCC(C(=O)Nc2ccc(Oc3ccccc3)nc2)CC1,i,i,i,i,i,nt,nt,nt,nt,nt
O=C(O)CCC(=O)N1CCN(c2ncccc2C(F)(F)F)CC1,i,i,i,i,i,nt,nt,nt,nt,nt
COc1cc(C#Cc2ccc3cc(CCO)oc(=O)c3c2)cc(OC)c1,i,85,i,80,84,81,83,95,61,65
Cc1ccc(CC(=O)Nc2ccc(Cl)cn2)cc1,i,i,i,i,i,nt,nt,nt,nt,nt
CSc1ccc(C(=O)/C=C/c2ccc(N)cc2)cc1,i,56,i,i,71,83,65,87,i,88
CCCN1C(=O)/C(=C/c2nc3ccccc3c(=O)[nH]2)c2cc(C)ccc21,i,i,i,i,91.7,i,i,i,i,i
O=C(Nc1nccs1)C(Br)C(Br)c1ccccc1 (stereo not drawn),i,91,i,79,84,76,73,95,85,i
COCC(C)n1c(C)cc(C(=O)COC(=O)c2cc(=O)[nH]c3ccccc23)c1C (stereo not drawn),i,i,i,i,i,nt,nt,nt,nt,nt
CN=c1scc(-c2ccccc2F)n1/N=C/c1ccc[nH]1,i,i,i,90.8,i,98.2,99.5,102.6,96.0,97.4
